bCat nuc transl – alters nuclear translocation of beta-catenin in HeLa cells. 0.3% of 190,000 active. immunofluorescence imaging. nuclear translocation activity, % at 5 µM;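 active = nuclear translocation activity above 50% at 5 µM, with a well cell count of 50 or more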;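 note: per-cell ratio of nuclear to cytoplasmic median beta-catenin stain intensity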
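Technique: fluorescence imaging of beta-catenin antibody stain plus DAPI / Material: human HeLa cell line / Incubation: compound treatment 24 h, 37°C, 5% CO2 / Read-out basis: % activation of per-cell nuclear versus cytoplasmic median beta-catenin signal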
Ba/F3 V617F tox – lowers viability of Ba/F3 cells expressing EpoR and JAK2V617F; ATP luminescence; inhibition, % at 5.6 µM; 1.1% of 220,000 active; AID 1446;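 active = inhibition above the campaign mean plus 3 SD over all tested compounds, cut at about 24% in these data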;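 note: cytokine-independent growth of Ba/F3 cells driven by EpoR plus mutant JAK2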
BaF3 parental – reduces parental Ba/F3 cell viability, JAK2V617F counter-screen. CellTiter-Glo ATP luminescence. inhibition, % at 5.6 µM. 1.1% of 220,000 active. AID 1486;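 active = inhibition above a per-campaign cutoff, the mean inhibition of all tested compounds plus 3 SD, cut at about 27% in these data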
KLF5 inh – kruppel-like factor 5 inhibition; AID 1700; 0.23% of 290,000 active; DLD-1 KLF5 promoter-luciferase reporter, luminescence; inhibition, % at 5 µM;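 active = inhibition above a per-plate limit of that plate's mean compound inhibition plus 3 SD, cut at about 60% in these data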;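 note: higher means less KLF5 promoter-driven luciferase light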
MT stabilize HCS – microtubule stabilization, imaging screen; 0.83% of 200,000 active; AID 2205; HeLa tubulin immunostaining HCS, 24 h; share of cells brighter than vehicle mean+2SD; % tubulin-high responders, % at 10 µM;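 active = plate Z-score above 3 for both tubulin-high and condensed-nucleus cell shares, with cell loss under 80%, at 10 µM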;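 note: anti alpha tubulin signal scored within the nucleus-defined area of each cell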
IEC-6 cytotox – IEC-6 cytotoxicity, counter-screen for KLF5 inhibitors | 0.78% of 290,000 active | AID 1825 | luminescence viability | inhibition, % at 5 µM; in the data active = inhibition above about 22%
Numbers stand for hits; i = inactive; nt = not tested or not shown. Hits are enriched below; roughly 2.1% of the tested compounds scored in any of these assays.

SMILES	bCat nuc transl	Ba/F3 V617F tox	BaF3 parental	KLF5 inh	MT stabilize HCS	IEC-6 cytotox
COc1cccc(CN2CC(C(=O)NCCCn3ccnc3C)CCC2=O)c1 (configuration not stated)	nt	nt	nt	i	nt	i
CCOC(=O)c1ccc2c(c1)[n+](CC)c(C)n2-c1ccccc1	i	38.3	75.8	i	i	i
COC(=O)Nc1nc2ccc(C(=O)c3ccc(F)cc3)cc2[nH]1	66	51	i	i	nt	i
O=c1[nH]cc(F)c(=O)[nH]1	nt	86	83	i	i	86
CNc1ccccc1C(C)(C)c1cc(-c2cccc(OC)c2)no1	i	48	56	i	i	i
Cc1ccc(CSc2nc3ccccc3cc2C=O)cc1	i	i	i	i	21	i
Cc1cnc(NC(=O)Nc2ccc(Cl)cc2)s1	i	92	72	i	i	29
CN(c1ccccc1C(=O)O)S(=O)(=O)c1ccc2[nH]c(=O)[nH]c2c1	nt	nt	nt	i	nt	i
Cc1ccc(-n2nnnc2SCC(=O)c2cc(C)n(-c3cc(C)on3)c2C)cc1	i	i	i	i	7.5	i
COc1ccccc1C(=O)C1CCCN(C(=O)CCc2ccccn2)C1 (configuration not stated)	i	i	i	i	i	i
CC(C)(C)c1ccc(C(=O)NCC(=O)N2CCC3(CC2)NCCc2[nH]cnc23)cc1	nt	nt	nt	i	nt	i
Cc1ccc(C#CC[N+]2(CC#Cc3ccc(C)cc3)CCCCC2)cc1	i	96	78	i	i	i
COc1ccccc1Nc1nnc(SCC2CCCCO2)s1 (configuration not stated)	i	i	i	i	19	i
COC(=O)NC(=S)Nc1ccc(Oc2ccc(Cl)cc2)c(Cl)c1	i	i	i	i	i	i
COc1ccc(NC(=S)N(CCCN2CCCC2)Cc2cccn2Cc2ccc(Cl)cc2)cc1Cl	i	i	i	i	60	i
CC1(C)COC(/C=C/c2ccc([N+](=O)[O-])cc2)=N1	i	i	i	i	18	i
O=S(Cc1ccc(Br)cc1)Cc1nnc(SCc2ccc(Br)cc2)n1-c1ccccc1 (configuration not stated)	i	i	34	i	i	i
CC(C)(C)C(=O)/C(=C/c1ccncc1)n1cncn1	i	91	75	i	i	i
O=C(COc1ccc(Oc2ccccc2)cc1)NCc1cn2ccccc2n1	i	31.1	26.6	i	i	37.4
O=C(c1cc2c(s1)CCCC2)N1CCN(S(=O)(=O)c2ccccc2C(F)(F)F)CC1	i	i	i	i	i	i
C/C(=N\NC(=O)c1ccccc1O)c1ccc(Br)s1	i	i	i	i	i	i
Clc1ccccc1CN1CCN(/N=C/C=C\c2ccco2)CC1	i	i	i	i	i	i
CCNc1nc(NC(C)(C)C)nc(Oc2ccc(=O)n(-c3ccccc3)n2)n1	i	i	i	i	i	i
COc1ccc(Cl)cc1S(=O)(=O)N1CCN=C1Cc1ccccc1	nt	nt	nt	i	nt	i
CCOc1ccccc1NC(=O)c1ccccc1-c1nc(-c2ccccc2)no1	i	i	i	i	32	i
SMILES	bCat nuc transl	Ba/F3 V617F tox	BaF3 parental	KLF5 inh	MT stabilize HCS	IEC-6 cytotox
Cc1ccc(-c2c[n+]3c(n2-c2ccccc2)CCC3)cc1	i	82	65	i	nt	i
COc1ccc(-c2cc(-c3cccs3)nc(OC)c2C#N)cc1OC	50.4	i	i	i	9.6	i
CN1/C(=C\C(=O)COC(=O)Cn2nnc(-c3ccccc3)n2)C(C)(C)c2ccccc21	i	63	63	i	i	i
COc1ccc(NC(=S)NC(=O)c2cncc(Br)c2)c(OC)c1	nt	nt	nt	i	nt	i
CN1CCN(c2ncnc3c2[nH]c2ccc(F)cc23)CC1	i	i	i	i	i	i
CC1Cc2ccccc2N1C(=O)CSc1nnnn1C1CCCC1 (configuration not stated)	i	i	i	i	i	i
CCc1nc(N2CCCCC2C)c2oc3ccccc3c2n1 (configuration not stated)	113.7	i	i	i	31.3	i
O=C(Nc1cccc(S(=O)(=O)Nc2ccc(Cl)cc2)c1)c1ccc(Cl)nc1	i	41.5	51.5	i	i	i
COC(=O)c1ccc(C(=O)OC)c(NC(=O)CSCc2ccc(Br)cc2)c1	i	i	i	i	i	i
Cc1ccc(C(=O)Nc2nc(-c3ccccn3)cs2)o1	i	i	i	i	nt	i
CC(=O)Nc1ccc(NC(=O)/C(Cl)=C/c2ccccc2)cc1	i	i	93.1	i	i	i

Screening data deposited in PubChem BioAssay by several laboratories.
